Results on 18 molecules are retold here after ChEMBL document CHEMBL1150198, “DNA as an affinity probe useful in the detection and isolation of biologically active natural products” (J Nat Prod, 1991).

Starred links: 1 amine or outer side, 2 acyl side, 3 side chain; linkers in the order of their positions; H or OH if unused. Positions of bridges follow the written chain, without caps; N, C: chain ends. Non-standard residues stand in square brackets, D forms with d. Residues, ends and D or L forms follow the SMILES beside them. Chains are numbered I, II in the order given. Actinocin(9to1) = Cc1c2oc3c(C)ccc(C(=O)[*:1])c3nc-2c(C(=O)[*:2])c(N)c1=O; NMeV = CN[C@H](C(=O)O)C(C)C; Sar = CNCC(=O)O

Assay [1] relates to Nucleic Acid. The assay is described as follows: Binding affinity to yeast tRNA assessed as reduction in tRNA peak by pre-incubation method. The assay is classed as nucleic-acid assay. Further details: concentration or dose not given beside the values. The conditions noted are these: Saccharomyces cerevisiae. In outline:
(§1)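 Nucleic acid at 0.1 mg/ml in water; test substance at 1.0 mg/ml in water or MeOH, mixed 1:1 (v/v) and held at ambient temperature for 5–30 min. 40 or 80 µl injected onto a C18 reversed-phase column equilibrated in H2O-MeOH (80:20), 1 ml/min, with 254 nm detection. The free nucleic-acid peak (~1.2 min) was compared with nucleic acid injected alone.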

The subject of assay [2] is Calf thymus DNA. The assay is described as follows: Binding affinity to calf thymus DNA assessed as reduction in DNA peak by pre-incubation method. The assay is classed as nucleic-acid assay. Further details: concentration or dose not given beside the values. The conditions noted are these: Bos taurus. In outline: as §1

As to `COc1cc2c(ccc3c4cc(OC)c(OC)cc4c[n+](C)c23)cc1O`, the Activity in assay [1] and in assay [2] was 100% in each case. `COc1cc2c(c(OC)c1OC)-c1ccc(OC)c(=O)cc1[C@@H](NC(C)=O)CC2`: the Activity in assay [1] and in assay [2] was less than 30% in each case.

`C=C1C(=O)O[C@@H]2C3O[C@]3(C)CC/C=C(\C)CC[C@@H]12` (stereo partly specified): the Activity is less than 30% in assay [1] and 30% in assay [2].

As for `COC(=O)CC1(O)C=CC(=O)C=C1`, the Activity in assay [1] was less than 30%; in assay [2], 30%. The like results for `C=C1C(=O)O[C@H]2[C@H]1[C@@H](O)[C@H](O)C(C)=C1C[C@H]3O[C@@]3(C)[C@@H]12` were, in that order, less than 30% and 30%. The matching figures for BLEOMYCIN: greater than 70% and less than 30%.

`Nc1c2ccccc2nc2ccccc12`: the Activity in assay [1] was 100%; in assay [2], greater than 70%. As to `CC[n+]1c(-c2ccccc2)c2cc(N)ccc2c2ccc(N)cc21`, the Activity in assay [1] and in assay [2] was 100% in each case. For `CC[C@]1(O)C[C@@H]2CN(CCc3c([nH]c4ccccc34)[C@@](C(=O)OC)(c3cc4c(cc3OC)N(C)[C@H]3[C@@](O)(C(=O)OC)[C@H](OC(C)=O)[C@]5(CC)C=CCN6CC[C@]43[C@@H]65)C2)C1`, the Activity in assay [1] is 100%; in assay [2], greater than 70%. As for `COc1cc2c(c3c1c(=O)c1ccccc1n3C)C=CC(C)(C)O2`, the Activity in assay [2] was less than 30%. Same read-out and setting: with `CC(C)=CC(=O)O[C@@H]1C(C)=C2C(=O)C=C(C)[C@]2(O)[C@H]2OC(=O)C[C@@H]2[C@H]1O` the figure was 30%.

On to `COc1cccc2c1C(=O)c1c(O)c3c(c(O)c1C2=O)C[C@@](O)(C(C)=O)C[C@@H]3O[C@H]1C[C@H](N)[C@H](O)[C@H](C)O1`, for which the Activity in assay [2] came to 100%. For the molecule `C=C1C(=O)O[C@H]2[C@H]1[C@@H](O)[C@H](OC(=O)C=C(C)C)C(C)=C1C[C@H]3O[C@@]3(C)[C@@H]12`, in assay [2], the Activity amounted to 30%. With `Cc1c2ccncc2c(C)c2c1[nH]c1ccccc12`, the Activity in assay [1] was 30%; in assay [2], greater than 70%. Turning to `COc1ccc2c(c1)c1ccnc3ccc(=O)n2c31`, the Activity in assay [2] stood at 30%. Take `Cc1c2oc3c(C)ccc(C(=O)N[C@@H]4C(=O)N[C@H](C(C)C)C(=O)N5CCC[C@H]5C(=O)N(C)CC(=O)N(C)[C@@H](C(C)C)C(=O)O[C@@H]4C)c3nc-2c(C(=O)N[C@@H]2C(=O)N[C@H](C(C)C)C(=O)N3CCC[C@H]3C(=O)N(C)CC(=O)N(C)[C@@H](C(C)C)C(=O)O[C@@H]2C)c(N)c1=O` (I: T[dV]P[Sar][NMeV] / II: T[dV]P[Sar][NMeV]; ester I:1-I:C, II:1-II:C; linker I:N-II:N via Actinocin(9to1)): the Activity is less than 30% in assay [1] and 30% in assay [2]. The matching figures for `COc1cccc2c1C(=O)c1c(O)c3c(c(O)c1C2=O)C[C@@](O)(C(=O)CO)C[C@@H]3O[C@H]1C[C@H](N)[C@H](O)[C@H](C)O1`: 100% and 100%. Regarding `CC[C@]1(O)C[C@H]2CN(CCc3c([nH]c4ccccc34)[C@@](C(=O)OC)(c3cc4c(cc3OC)N(C=O)[C@H]3[C@@](O)(C(=O)OC)[C@H](OC(C)=O)[C@]5(CC)C=CCN6CC[C@]43[C@@H]65)C2)C1`, the Activity is 100% in assay [1] and greater than 70% in assay [2].
